What was measured:
[1] = Ratio of drug uptake in tumor to muscle of mouse S180 cells xenografted Kunming mouse at 10 to 20 uCi, iv after 120 mins by gamma counting; format: ADME, organism-based, CCRF S-180; conditions: in vivo, 2 h
[2] = test system: Heart; experiment: Biodistribution in mouse S180 cells xenografted Kunming mouse heart at 10 to 20 uCi, iv after 5 mins by gamma counting; format: ADME, organism-based, CCRF S-180; conditions: in vivo
[3] = test system: Liver; experiment: Biodistribution in mouse S180 cells xenografted Kunming mouse liver at 10 to 20 uCi, iv after 5 mins by gamma counting; format: ADME, organism-based, CCRF S-180; conditions: in vivo
[4] = test system: Blood; experiment: Biodistribution in mouse S180 cells xenografted Kunming mouse blood at 10 to 20 uCi, iv after 5 mins by gamma counting; format: ADME, organism-based, CCRF S-180; conditions: in vivo
[5] = Biodistribution in mouse S180 cells xenografted Kunming mouse tumor at 10 to 20 uCi, iv after 5 mins by gamma counting; format: ADME, organism-based, Neoplasm, CCRF S-180; conditions: in vivo
[6] = Ratio of drug uptake in tumor to blood of mouse S180 cells xenografted Kunming mouse at 10 to 20 uCi, iv after 5 mins by gamma counting; format: ADME, organism-based, CCRF S-180; conditions: tumour
[7] = test system: Blood; experiment: Biodistribution in mouse S180 cells xenografted Kunming mouse blood at 10 to 20 uCi, iv after 15 mins by gamma counting; format: ADME, organism-based, CCRF S-180; conditions: in vivo, 0.25 h
[8] = test system: Muscle tissue; experiment: Biodistribution in mouse S180 cells xenografted Kunming mouse muscle at 10 to 20 uCi, iv after 30 mins by gamma counting; format: ADME, organism-based, CCRF S-180; conditions: in vivo, 0.5 h
[9] = Ratio of drug uptake in tumor to muscle of mouse S180 cells xenografted Kunming mouse at 10 to 20 uCi, iv after 30 mins by gamma counting; format: ADME, organism-based, CCRF S-180; conditions: in vivo, 0.5 h
[10] = test system: Heart; experiment: Biodistribution in mouse S180 cells xenografted Kunming mouse heart at 10 to 20 uCi, iv after 60 mins by gamma counting; format: ADME, organism-based, CCRF S-180; conditions: in vivo, 1 h
[11] = test system: Lung; experiment: Biodistribution in mouse S180 cells xenografted Kunming mouse lung at 10 to 20 uCi, iv after 60 mins by gamma counting; format: ADME, organism-based, CCRF S-180; conditions: in vivo, 1 h
[12] = test system: Kidney; experiment: Biodistribution in mouse S180 cells xenografted Kunming mouse kidney at 10 to 20 uCi, iv after 60 mins by gamma counting; format: ADME, organism-based, CCRF S-180; conditions: in vivo, 1 h
[13] = Ratio of drug uptake in tumor to brain of mouse S180 cells xenografted Kunming mouse at 10 to 20 uCi, iv after 60 mins by gamma counting; format: ADME, organism-based, CCRF S-180; conditions: in vivo, 1 h
[14] = test system: Heart; experiment: Biodistribution in mouse S180 cells xenografted Kunming mouse heart at 10 to 20 uCi, iv after 120 mins by gamma counting; format: ADME, organism-based, CCRF S-180; conditions: in vivo, 2 h
[15] = test system: Pancreas; experiment: Biodistribution in mouse S180 cells xenografted Kunming mouse pancreas at 10 to 20 uCi, iv after 120 mins by gamma counting; format: ADME, organism-based, CCRF S-180; conditions: in vivo, 2 h
[16] = test system: Lung; experiment: Biodistribution in mouse S180 cells xenografted Kunming mouse lung at 10 to 20 uCi, iv after 120 mins by gamma counting; format: ADME, organism-based, CCRF S-180; conditions: in vivo, 2 h
[17] = Ratio of drug uptake in tumor to blood of mouse S180 cells xenografted Kunming mouse at 10 to 20 uCi, iv after 30 mins by gamma counting; format: ADME, organism-based, CCRF S-180; conditions: tumour, 0.5 h
[18] = test system: Plasma; experiment: Metabolic stability in mouse plasma at 100 to 150 uCi after 3 hrs by HPLC analysis; format: ADME, cell-free
How it was run: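 Radiotracer (100–150 µCi, 50 µL) incubated in 0.5 mL mouse plasma for 3 h. Plasma then mixed with 1 mL CH3CN and centrifuged 5 min at 13,200 rpm. Supernatant passed through a C18 Sep-Pak and analysed by HPLC.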

[19] = Octanol-water partition coefficient, log P at pH 7.4 after 5 mins; format: physicochemical
How it was run: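 Shake-flask partition using 2.5 mL n-octanol and 2.5 mL 0.01 M PBS pH 7.4, with 0.01 mL radioactive sample added. Mixed vigorously for 5 min at room temperature, then centrifuged. Radioactivity counted in 0.01 mL of each phase.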

[20] = test system: Stomach; experiment: Biodistribution in mouse S180 cells xenografted Kunming mouse stomach at 10 to 20 uCi, iv after 5 mins by gamma counting; format: ADME, organism-based, CCRF S-180; conditions: in vivo
How it was run: (§1)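 Female Kunming mice with subcutaneous S180 tumors (5 × 10^6 cells into right front flank, no anesthesia), used 7–14 days after inoculation at 18–22 g. Tracer in saline (10–20 µCi, 100 µL) given by tail vein; mice killed at 5, 15, 30, 60 and 120 min. Tissues excised, blotted, weighed and gamma-counted with decay correction. Reported as %ID/g, mean ± SD, n = 4.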

[21] = test system: Stomach; experiment: Biodistribution in mouse S180 cells xenografted Kunming mouse stomach at 10 to 20 uCi, iv after 15 mins by gamma counting; format: ADME, organism-based, CCRF S-180; conditions: in vivo, 0.25 h; how it was run: as §1
[22] = test system: Stomach; experiment: Biodistribution in mouse S180 cells xenografted Kunming mouse stomach at 10 to 20 uCi, iv after 30 mins by gamma counting; format: ADME, organism-based, CCRF S-180; conditions: in vivo, 0.5 h; how it was run: as §1
[23] = test system: Stomach; experiment: Biodistribution in mouse S180 cells xenografted Kunming mouse stomach at 10 to 20 uCi, iv after 60 mins by gamma counting; format: ADME, organism-based, CCRF S-180; conditions: in vivo, 1 h; how it was run: as §1
[24] = test system: Stomach; experiment: Biodistribution in mouse S180 cells xenografted Kunming mouse stomach at 10 to 20 uCi, iv after 120 mins by gamma counting; format: ADME, organism-based, CCRF S-180; conditions: in vivo, 2 h; how it was run: as §1

With `OC[C@H]1O[C@@H](O)[C@H]([18F])[C@@H](O)[C@@H]1O` [FLUDEOXYGLUCOSE-F18] the Ratio [1] was 2.2, the Drug uptake [2] was 2.6 % ID/g and the Drug uptake [3] was 1.35 % ID/g. The Drug uptake [4] was 1.09 % ID/g, the Drug uptake [5] was 1.27 % ID/g and the Ratio [6] was 1.17. The Drug uptake [7] was 0.46 % ID/g, the Drug uptake [8] was 1.07 % ID/g and the Ratio [9] was 1.75. It also gave a Drug uptake [10] of 3.24 % ID/g, a Drug uptake [11] of 0.57 % ID/g and a Drug uptake [12] of 0.54 % ID/g. For the same compound, the Ratio [13] was 1.02, the Drug uptake [14] was 6.27 % ID/g and the Drug uptake [15] was 0.78 % ID/g. It also gave a Drug uptake [16] of 0.52 % ID/g.
With `N[C@@H](Cc1ccc(OCC[18F])cc1)C(=O)O` [FLORETYROSINE F18] the Ratio [1] was 1.02, the Drug uptake [2] was 5.89 % ID/g and the Drug uptake [3] was 7.67 % ID/g. It also gave a Drug uptake [4] of 6.81 % ID/g, a Drug uptake [5] of 2.08 % ID/g and a Ratio [6] of 0.31. The Drug uptake [7] was 3.3 % ID/g, the Drug uptake [8] was 2.69 % ID/g and the Ratio [17] was 1.02. For the same compound, the Ratio [9] was 0.62, the Drug uptake [10] was 3.14 % ID/g and the Drug uptake [11] was 4.7 % ID/g. It also gave a Drug uptake [12] of 3.75 % ID/g, a Ratio [13] of 2.92 and a Drug uptake [14] of 0.94 % ID/g. It also gave a Drug uptake [15] of 0.09 % ID/g and a Drug uptake [16] of 1.55 % ID/g.
For `CCCc1nc2c(C)cc(C(=O)O)cc2n1CC[18F]`, the Ratio [1] was 2.58, the Stability [18] was “Stable” and the logD at 5 min [19] was -0.5. The Drug uptake [2] was 4.48 % ID/g, the Drug uptake [3] was 4.13 % ID/g and the Drug uptake [20] was 5.52 % ID/g. It also gave a Drug uptake [4] of 3.17 % ID/g, a Drug uptake [5] of 2.28 % ID/g and a Ratio [6] of 0.72. The Drug uptake [21] was 4.33 % ID/g, the Drug uptake [7] was 2.25 % ID/g and the Drug uptake [22] was 3.87 % ID/g. The Drug uptake [8] was 1.17 % ID/g, the Ratio [17] was 1.09 and the Ratio [9] was 1.27. It also gave a Drug uptake [10] of 1.08 % ID/g, a Drug uptake [11] of 2.35 % ID/g and a Drug uptake [12] of 4.2 % ID/g. It also gave a Drug uptake [23] of 3.23 % ID/g, a Ratio [13] of 7.15 and a Drug uptake [14] of 0.26 % ID/g. For the same compound, the Drug uptake [15] was 0.2 % ID/g, the Drug uptake [16] was 0.66 % ID/g and the Drug uptake [24] was 1.14 % ID/g.

From ChEMBL document CHEMBL1156163, “(18)F Labeled benzimidazole derivatives as potential radiotracer for positron emission tomography (PET) tumor imaging” (Bioorg Med Chem, 2010)
